Measurements published in ChEMBL document CHEMBL1127567, “Retro-binding tripeptide thrombin active-site inhibitors: discovery, synthesis, and molecular modeling” (J Med Chem, 1994).
Square brackets hold non-standard residues; d marks the D form. Peptide text beside a SMILES is read from it. Phe(ol) = N[C@H](CO)Cc1ccccc1; Ahp = NCCCCCCC(=O)O; Ahx = NCCCCCC(=O)O; Ava = NCCCCC(=O)O; GABA = NCCCC(=O)O

What was measured:
Prothrombin [1] = biological target: T1, Prothrombin (Homo sapiens, UniProt P00734); experiment: In vitro activity against thrombin with 10 uM substrate s-2238 (D-Phe-Pip-Arg-pNA)
Prothrombin [2] = biological target: T1, Prothrombin; experiment: In vitro activity against thrombin was determined, using a 10 uM substrate s-2238 (D-Phe-Pip-Arg-pNA); 20-30
Procedure, shortened: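 Human α-thrombin (0.1 unit/mL) preincubated with inhibitor for 3 min at room temperature in pH 7.4 buffer (30 mM HEPES, 145 mM NaCl, 5 mM KCl, 1 mg/mL PEG-8000). […] Absorbance change at 405 nm followed kinetically. Values are means of at least triplicate determinations.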

Plasminogen [3] = biological target: T2, Plasminogen (Homo sapiens, UniProt P00747); experiment: In vitro activity against plasmin was determined
Coagulation factor X = Coagulation factor X (Homo sapiens, UniProt P00742); experiment: In vitro activity against Factor Xa was determined
Prothrombin [4] = biological target: T1, Prothrombin; experiment: In vitro activity against thrombin was determined
Plasminogen [5] = biological target: T2, Plasminogen; experiment: In vitro activity against […] was determined
Serine protease 1 = Serine protease 1 (Homo sapiens, UniProt P07477); experiment: In vitro activity against trypsin was determined
Chain of Serine protease 1 (P07477 whole entry): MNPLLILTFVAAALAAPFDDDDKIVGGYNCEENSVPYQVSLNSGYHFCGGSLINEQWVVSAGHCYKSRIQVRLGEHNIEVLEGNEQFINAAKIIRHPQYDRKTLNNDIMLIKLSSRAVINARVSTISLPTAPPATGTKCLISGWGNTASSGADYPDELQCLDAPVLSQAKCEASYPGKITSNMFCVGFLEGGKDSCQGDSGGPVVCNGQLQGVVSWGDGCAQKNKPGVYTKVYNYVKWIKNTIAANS

Chain of Coagulation factor X (P00742 41-179 limits assumed): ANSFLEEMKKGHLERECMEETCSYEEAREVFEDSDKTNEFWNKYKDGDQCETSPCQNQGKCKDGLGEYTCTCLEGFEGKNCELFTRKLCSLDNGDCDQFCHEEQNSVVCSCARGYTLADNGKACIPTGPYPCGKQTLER
Chain of Coagulation factor X (P00742 235-488 limits assumed): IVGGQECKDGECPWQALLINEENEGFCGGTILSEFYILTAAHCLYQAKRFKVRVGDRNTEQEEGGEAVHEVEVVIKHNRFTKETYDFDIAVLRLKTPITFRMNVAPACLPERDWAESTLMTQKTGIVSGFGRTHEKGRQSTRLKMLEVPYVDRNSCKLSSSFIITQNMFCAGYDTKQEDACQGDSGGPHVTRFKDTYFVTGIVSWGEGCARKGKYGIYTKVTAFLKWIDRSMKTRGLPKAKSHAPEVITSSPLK
T2 sequence (P00747 97-580 limits assumed): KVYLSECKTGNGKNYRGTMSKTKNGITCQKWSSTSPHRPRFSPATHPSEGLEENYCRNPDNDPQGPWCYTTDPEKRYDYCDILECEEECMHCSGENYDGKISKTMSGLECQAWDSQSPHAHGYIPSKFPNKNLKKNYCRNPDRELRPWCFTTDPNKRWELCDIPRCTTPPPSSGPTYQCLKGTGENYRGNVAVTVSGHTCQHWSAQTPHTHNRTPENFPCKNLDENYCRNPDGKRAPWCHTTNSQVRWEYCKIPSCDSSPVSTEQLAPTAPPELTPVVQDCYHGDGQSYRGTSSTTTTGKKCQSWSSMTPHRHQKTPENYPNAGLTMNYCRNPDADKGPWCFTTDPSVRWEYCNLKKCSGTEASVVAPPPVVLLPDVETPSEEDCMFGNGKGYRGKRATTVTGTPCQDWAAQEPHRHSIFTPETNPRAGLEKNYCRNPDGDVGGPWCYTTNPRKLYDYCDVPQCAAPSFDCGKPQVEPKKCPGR
T2 sequence (P00747 581-810 limits assumed): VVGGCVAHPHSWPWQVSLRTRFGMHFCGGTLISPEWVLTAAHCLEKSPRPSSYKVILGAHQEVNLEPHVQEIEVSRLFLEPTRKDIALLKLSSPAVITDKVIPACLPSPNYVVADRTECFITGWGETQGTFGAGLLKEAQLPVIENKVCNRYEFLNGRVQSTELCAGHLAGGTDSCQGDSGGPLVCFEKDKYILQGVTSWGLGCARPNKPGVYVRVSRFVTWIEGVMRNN

Row | SMILES | IC50 (Prothrombin [1]) | also measured
1 | COC(=O)[C@H](Cc1ccccc1)NC(=O)[C@H](CC(C)C)NC(=O)[C@H](Cc1ccccc1)NC(=O)CCCCCN (H-[Ahx]FLF-OMe) | 80 µM | 
2 | COC(=O)[C@H](Cc1ccccc1)NC(=O)[C@H](CC(C)C)NC(=O)[C@H](Cc1ccccc1)NC(=O)CCCN (H-[GABA]FLF-OMe) | > 300 µM | 
3 | COC(=O)C(O)[C@H](CCCCN)NC(=O)[C@@H]1CCCN1C(=O)[C@@H](Cc1ccccc1)NC(=O)CCCCCN (some centres undefined) | 17.6 µM | 
4 | COC(=O)[C@H](Cc1ccccc1)NC(=O)[C@H](CC(C)C)NC(=O)[C@@H](N)Cc1ccccc1 (H-Phe-Leu-Phe-OMe) | > 333 µM | 
5 | COC(=O)[C@H](Cc1ccccc1)NC(=O)[C@H](CC(C)C)NC(=O)[C@H](Cc1ccccc1)NC(=O)CCCCCCN (H-[Ahp]FLF-OMe) | 330 µM | 
6 | COC(=O)[C@H](Cc1ccccc1)NC(=O)[C@H](CC(C)C)NC(=O)[C@H](Cc1ccccc1)NC(=O)CCCCN (H-[Ava]FLF-OMe) | 57.1 µM | 
7 | COC(=O)[C@H](Cc1ccccc1)NC(=O)[C@H](CC(C)C)NC(=O)[C@H](Cc1ccccc1)NC(=O)CCCCCNC(=N)N | > 200 µM | 
8 | COC(=O)C(O)[C@H](CCCCN)NC(=O)[C@@H]1CCCN1C(=O)[C@H](N)Cc1ccccc1 (some centres undefined) |  | IC50 (Prothrombin [2]): 30 µM
9 | CC(C)C[C@H](NC(=O)[C@H](Cc1ccccc1)NC(=O)CCCCN)C(=O)N[C@H](CO)Cc1ccccc1 (H-[Ava]FL[Phe(ol)]) | 100 µM | 
10 | CC(C)C[C@H](NC(=O)[C@H](Cc1ccccc1)NC(=O)CCCN=C(N)N)C(=O)N[C@@H](CC1CCCCC1)[C@@H](O)c1nccs1 |  | IC50 (Plasminogen [3]): 143 µM; IC50 (Coagulation factor X): 6 µM
11 | CC(C)C[C@H](NC(=O)[C@H](Cc1ccccc1)NC(=O)CCCCCN)C(=O)N[C@@H](CC1CCCCC1)[C@@H](O)c1nccs1 | 7.5 µM | 
12 | CC(C)C[C@H](NC(=O)[C@@H](N)Cc1ccccc1)C(=O)N[C@@H](CC1CCCCC1)[C@@H](O)c1nccs1 | > 530 µM | 
13 | COC(=O)[C@H](Cc1ccccc1)NC(=O)[C@H](CC(C)C)NC(=O)[C@H](Cc1ccccc1)NC(=O)CCCNC(=N)N | 1.41 µM | 
14 | COC(=O)[C@H](Cc1ccccc1)NC(=O)[C@H](CC(C)C)NC(=O)[C@H](Cc1ccccc1)NC(=O)CCCCNC(=N)N | 154 µM | 
15 | CN[C@H](Cc1ccccc1)C(=O)N1CCC[C@H]1C(=O)N[C@H](C=O)CCCN=C(N)N |  | IC50 (Prothrombin [4]): 8 nM; IC50 (Plasminogen [5]): 230 nM; IC50 (Coagulation factor X): 4 µM; IC50 (Serine protease 1): 8 nM
